FN deposit inh – inhibitors of fibronectin matrix deposition, primary screen, AH1F cells, Alexa488-fibronectin fluorescence, plate reader. actives 0.086% (n = 350,000). inhibition, % at 12.6 µM. AH1F fibroblasts, overnight. AID 743247, 2014;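 active means mean inhibition across replicates of 30% or more, regardless of how many single replicates reach that level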
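Material – AH1F fibroblast monolayer, labelled fibronectin deposition · Reagent – labelled fibronectin 24 nM · Timing – 1 h adhesion, overnight exposure · Measured by – fluorescence at 485 nm excitation, 525 nm emission · Read-out – inhibition of fibronectin deposition signal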
RAD54 inh – inhibitors of human RAD54 branch migration, primary screen, biochemical, fluorescence, single point; DNA repair and recombination protein RAD54-like (Homo sapiens), Q92698; RAD54 Holliday junction branch migration, FAM/BHQ fluorescence; inhibition, % at 10.4 µM; actives 0.14% (n = 360,000); AID 602329, 2012;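 active means mean normalized replicate activity at least 40 and at least half of replicates scoring 40 or more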;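 further: inhibitors cause a drop in the FAM fluorescence signal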
Target sequence (Q92698 whole entry, looked up): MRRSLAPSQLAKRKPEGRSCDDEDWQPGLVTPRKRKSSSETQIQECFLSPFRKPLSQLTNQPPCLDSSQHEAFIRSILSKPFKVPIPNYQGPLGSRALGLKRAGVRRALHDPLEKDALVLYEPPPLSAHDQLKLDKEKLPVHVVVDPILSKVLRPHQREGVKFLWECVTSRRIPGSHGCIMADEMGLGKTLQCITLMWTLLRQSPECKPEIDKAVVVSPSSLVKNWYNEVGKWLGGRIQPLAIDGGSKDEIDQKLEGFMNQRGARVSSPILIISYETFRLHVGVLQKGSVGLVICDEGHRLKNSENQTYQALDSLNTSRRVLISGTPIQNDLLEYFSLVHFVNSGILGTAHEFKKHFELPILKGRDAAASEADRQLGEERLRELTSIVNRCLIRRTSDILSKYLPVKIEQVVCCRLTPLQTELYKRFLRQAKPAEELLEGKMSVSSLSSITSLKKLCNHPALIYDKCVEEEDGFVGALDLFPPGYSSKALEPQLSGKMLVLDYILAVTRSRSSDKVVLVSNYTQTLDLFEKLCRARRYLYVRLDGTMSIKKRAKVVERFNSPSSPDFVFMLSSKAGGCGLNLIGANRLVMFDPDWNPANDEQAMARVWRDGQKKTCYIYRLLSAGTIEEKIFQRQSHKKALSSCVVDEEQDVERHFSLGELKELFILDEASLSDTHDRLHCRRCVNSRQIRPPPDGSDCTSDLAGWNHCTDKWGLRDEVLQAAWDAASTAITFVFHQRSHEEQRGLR
AF4-AF9 inh – inhibitors of AF4 peptide binding to AF9, primary screen, biochemical, AlphaScreen, biotin-AF4 peptide, FLAG-AF9, single point. Protein AF-9 (Homo sapiens), P42568. inhibition, % at 10 µM. actives 0.47% (n = 350,000);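 active means every replicate reaching a set inhibition limit, whatever the replicate mean, cut at about 25% in these data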
N-glyco inh – increase of ERlucT glycosylation luciferase signal, primary screen, N-linked glycosylation inhibitor project, D54 ERlucT cells, luminescence, set 2; D54 ERlucT glycosylation luciferase reporter, 24 h; percent of 100 nM tunicamycin response; reporter increase, % at 12.5 µM; actives 0.23% (n = 360,000); AID 588692, 2011;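 active means mean luciferase reporter signal, scaled so untreated is 0 and the glycosylation-blocking control 100, at or above a set limit in every replicate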;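 further: luciferase carries N-glycosylation sites so blocking glycosylation raises the light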
RAD52 anneal inh – RAD52 DNA annealing inhibitors, primary screen, biochemical, FRET, single point, set 2 | recombinant RAD52 DNA annealing, FRET fluorescence | DNA repair protein RAD52 homolog (Homo sapiens), P43351 | actives 0.46% (n = 360,000) | AID 651710, 2012 | inhibition, % at 18.7 µM;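 active means every replicate showing at least 50% inhibition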
NSD2 inh – NSD2 histone methyltransferase inhibitors, primary screen, biochemical, AlphaScreen, single concentration, set 2; Histone-lysine N-methyltransferase NSD2 (Homo sapiens), O96028; NSD2 peptide methylation, 120 min; inhibition, % at 12.5 µM; actives 0.54% (n = 310,000); in the data active means inhibition above about 50%
Hits are given with their value; - = inactive; . = no result shown; ! = not confirmed by another sample. Most compounds without a hit are left out; they make up all but 1.2% or so of the library.

SMILES	FN deposit inh	RAD54 inh	AF4-AF9 inh	N-glyco inh	RAD52 anneal inh	NSD2 inh
CCOc1cc(C2C3=C(CC(C)(C)CC3=O)N(CCOC)C3=C2C(=O)CC(C)(C)C3)ccc1OC	-	-	-	-	-	-
CS(=O)(=O)N1CCN(CCN2C(=O)c3cccc4cccc(c34)C2=O)CC1	-	.	-	-	-	-
COc1ccccc1NC(=O)CN1C(=O)COc2ccc(S(=O)(=O)N3CCCCCC3)cc21	-	-	-	-	-	-
CCOC(=O)C1=C(c2ccccc2)NC(N)=NC1c1ccc(OCc2ccc(Cl)cc2)c(OC)c1 (centres undefined)	-	.	27	-	-	-
CCCNC(=O)C[C@@H]1C[C@H]2c3cc(NC(=O)Nc4ccccc4)ccc3O[C@H]2[C@@H](CO)O1	-	-	.	.	.	.
COc1ccccc1N1CCN(Cc2nc(-c3ccc(F)cc3)oc2C)CC1	-	.	-	-	-	-
C[C@H]1CN([C@@H](C)CO)C(=O)c2cc(NC(=O)c3ccncc3)ccc2O[C@@H]1CN(C)Cc1ccc(-c2ccccc2)cc1	-	-	-	.	-	.
O=C(Nc1ccccc1)N[C@@H]1CC[C@@H](CCNS(=O)(=O)c2cccc(F)c2)O[C@H]1CO	.	-	-	.	-	.
Cc1ccc(C(O)c2ncc(-c3cccc4ccccc34)[nH]2)cc1F (centres undefined)	30.2	-	-	-	-	-
CC(C)(C)S(=O)(=O)N1C[C@@H]2CC/C=C\C/C(c3ccccc3)=C\2[C@H]1CCO	-	-	-	38.3	-	.
Cn1cccc1/C=C1\SC(=Nc2cccc(O)c2)NC1=O	-	-	25.1	-	-	.
C=CCNCCCCOc1ccc(Br)cc1C	-	.	.	-	.	66
Cc1ccccc1COC(=O)c1nn(-c2ccccc2)nc1N	31.0	.	-	-	-	-
O=C(Nc1cccc(Cl)c1)N1C[C@H]2[C@@H](c3ccccc31)[C@@H](CO)N2C(=O)C1CC1	-	-	-	.	-	.
CCOC(=O)Cc1csc(NC(=O)/C=C/c2ccc(Br)o2)n1	-	-	33	-	-	-
O=CNc1cc(-c2cccc(F)c2)cn2c(-c3ccc(F)cc3)cnc12	-	-	-	-	-	-
O=c1c2ccccc2oc2ccc(NCCCn3ccnc3)cc12	-	-	-	-	-	.
Cc1ccc2oc(C(=O)N(Cc3ccc(N(C)C)cc3)C3CCS(=O)(=O)C3)c(C)c2c1 (centres undefined)	-	-	-	-	-	-
Cc1[nH]c2ccccc2c1/C=N/Nc1ccccn1	-	.	26.3	.	-	-
C[C@H]1CN([C@@H](C)CO)C(=O)c2cc(NC(=O)C3CC3)ccc2O[C@H]1CN(C)Cc1ccncc1	.	-	-	.	-	.
COc1cc2cc(/C=C/C(=O)c3ccco3)c(Cl)nc2cc1OC	-	-	.	48.8	.	-
COCCCNC(=O)c1cc(Nc2ccc(OC)cc2OC)nc2ccccc12	-	-	-	-	-	-
COc1ccc(CN(C)C[C@@H]2OCCCC[C@H](C)Oc3ccc(NC(=O)Nc4ccc(C(F)(F)F)cc4)cc3C(=O)N([C@@H](C)CO)C[C@H]2C)cc1	.	-	-	.	51.8	.
Clc1ccccc1OCc1nnc(-c2ccccc2Br)o1	.	-	.	-	.	-
CC[C@H]1CC=CC[C@H](C)Oc2ccccc2C(=O)N(C)[C@@H](C(C)C)C(=O)N1 (mixture of isomers)	-	.	.	.	.	.
SMILES	FN deposit inh	RAD54 inh	AF4-AF9 inh	N-glyco inh	RAD52 anneal inh	NSD2 inh
CN(C)CCCNc1nc2cc(-c3cncnc3)sc2c(=O)n1C	-	-	-	-	-	-
C=CCN1C(=O)[C@]2(O[C@H](CCn3cc(CCO)nn3)[C@@H]([Si](C)(C)c3ccc(OC)cc3)[C@@H]2C)c2cc(N3C(=O)c4cccc5cccc3c45)ccc21	.	-	-	.	-	.
CCCN1CCN(C(=O)Cn2c(=O)oc3cc(S(=O)(=O)NCc4ccccc4)ccc32)CC1	-	-	-	-	-	.
COc1ccc2c3c([nH]c2c1)[C@@H](CO)N(C(=O)C1CCCC1)CC31CN(S(C)(=O)=O)C1	.	.	-	.	-	.
C#CCOCCOCCOCCNc1nc(N2CCN(C(=O)CCCCCCCCCCNC(=O)[C@@H](CCC(=O)O)n3cc(CCCCCN)nn3)CC2)nc(N2CCN(C(=O)CCCCCCCCCCNC(=O)[C@H](CO)n3cc(CCCCCN)nn3)CC2)n1	.	-	.	-	.	.
COc1ccc(-c2nc3cnccn3c2Nc2ccc3c(c2)OCO3)cc1	-	-	27.7	-	-	.
COc1ccc2c(c1OC)c(=O)n1c3ccc(OC(C)C(=O)NCCCN4CCOCC4)cc3c3ccnc2c31 (centres undefined)	.	73	.	-	.	.
O=C1C(=NO)CCc2ccccc21	-	-	-	-	-	77.2
CC(C)[C@@H](C(=O)NC1CCN(Cc2ccccc2)CC1)N1C(=O)N2CCc3c([nH]c4ccccc34)[C@@]2(C)C1=O	.	-	26.7	-	-	.
Cc1noc(C)c1S(=O)(=O)Nc1ccc2c(c1)C(=O)N([C@H](C)CO)C[C@@H](C)[C@H](CN(C)S(=O)(=O)c1ccc(F)cc1)OCCCC[C@@H](C)O2	.	-	-	.	59	.
CCN1/C(=C/c2ccc3ccccc3[n+]2CC)C=Cc2ccccc21	.	71	.	85	.	.

Bioassay records from PubChem BioAssay.
